# Assay results taken from ChEMBL document CHEMBL1157227, “Cytotoxic pregnane steroids from the formosan soft coral Stereonephthya crystalliana” (J Nat Prod, 2006).
# Columns and labels:
# HT-29 = test: Cytotoxicity against human HT29 cells; format: functional; settings: read-out: ED50 (the source's name)
# Summary of the method: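 HT-29 human colon adenocarcinoma cells from ATCC; in vitro cytotoxicity by a previously described procedure; result given as ED50 in µg/mL, with ED50 ≤ 4.0 µg/mL taken as significant for pure compounds.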
# P388 = test: Cytotoxicity against mouse P388 cells; format: functional, cell-based
# Summary of the method: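 P-388 mouse lymphocytic leukemia cells provided by an academic lab; in vitro cytotoxicity by a previously described procedure; result given as ED50 in µg/mL, with ED50 ≤ 4.0 µg/mL taken as significant for pure compounds.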
Structure (SMILES),EC50 (HT-29) [µg/mL],IC50 (P388) [µg/mL]
C=CC1CCC2C3CCC4CC(OC5OC(C)C(O)C(OC(C)=O)C5O)CCC4(C)C3CCC12C (stereo not drawn),6.2,13.3
C=C[C@H]1CC[C@H]2[C@@H]3CC[C@H]4C[C@@H](O)CC[C@]4(CO)[C@H]3CC[C@]12C [STEREONSTEROID A],7.5,3.5
C=C[C@H]1CC[C@H]2[C@@H]3CC[C@H]4C[C@@H](OC(C)=O)CC[C@]4(C=O)[C@H]3CC[C@]12C [STEREONSTEROID B],1.7,1.6
C=C[C@H]1CC[C@H]2[C@@H]3CC[C@H]4C[C@@H](O[C@@H]5O[C@@H](C)[C@@H](OC(C)=O)[C@@H](O)[C@@H]5O)CC[C@]4(CO)[C@H]3CC[C@]12C [STEREONSTEROID C],2.7,3.1
C=C[C@H]1CC[C@H]2[C@@H]3CC[C@H]4C[C@@H](O[C@@H]5O[C@@H](C)[C@@H](OC(C)=O)[C@@H](O)[C@@H]5O)CC[C@]4(COC(C)=O)[C@H]3CC[C@]12C [STEREONSTEROID D],5.2,4.9
C=C[C@H]1CC[C@H]2[C@@H]3CC[C@H]4C[C@@H](O[C@@H]5O[C@@H](C)[C@@H](OC(C)=O)[C@@H](O)[C@@H]5O)CC[C@]4(C=O)[C@H]3CC[C@]12C [STEREONSTEROID E],9.3,3.8
C=C[C@H]1CC[C@H]2[C@@H]3CC[C@H]4C[C@@H](O[C@@H]5O[C@@H](C)[C@@H](OC(C)=O)[C@@H](O)[C@@H]5O)CC[C@]4(C)[C@H]3CC[C@]12C [STEREONSTEROID F],10.8,9.4
C=C[C@H]1CC[C@H]2[C@@H]3CC=C4C[C@@H](O[C@@H]5O[C@@H](C)[C@@H](O)[C@@H](OC(C)=O)[C@@H]5O)CC[C@]4(C)[C@H]3CC[C@]12C [STEREONSTEROID H],5.3,5.4
C=C[C@H]1CC[C@H]2[C@@H]3CC[C@H]4C[C@@H](O[C@@H]5OC[C@@H](O)[C@H](O)[C@H]5O)CC[C@]4(C)[C@H]3CC[C@]12C [STEREONSTEROID I],7.7,5.9
